Key:
[1] = tested on: Human immunodeficiency virus 1; test: Antiviral activity against HIV1 3B infected in human MT2 cells assessed as inhibition of p24 antigen production pretreated with virus for 30 mins followed by 4 days incubation with cells by sandwich ELISA based multicycle infection assay; assay type: functional, cell-based
In short: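 MT-2 cells were infected with HIV-1 IIIB at 100 TCID50 and preincubated 30 min with graded compound concentrations. Medium was replaced next day. Supernatants were collected 4 days post-infection, lysed with equal volume 5% Triton X-100, and p24 was measured by sandwich ELISA. IC50 came from percent inhibition of p24.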

[2] = tested on: Human immunodeficiency virus 1; test: Antiviral activity against X4 tropic HIV1 HXB2 infected in human TZM-bl cells pretreated with virus for 30 mins followed by 3 days incubation with cells by luciferase reporter gene based single cycle infection assay; assay type: functional, cell-based
In short: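 TZM-bl cells (1 x 10^4/well) were cultured overnight at 37 °C. HXB2-Env pseudovirus was preincubated 30 min with graded compound concentrations, then added to the cells for 3 days. Cells were washed and lysed, and luciferase was read. IC50 came from percent inhibition.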

[3] = (§1) Cytotoxicity against human TZM-bl cells incubated for 3 days by XTT assay; assay type: cell-based; details: TZM-bl cells
In short: (§2)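 TZM-bl cells, 1 x 10^4/well, cultured overnight at 37 °C. Compounds added at graded concentrations for three days.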

[4] = (§3) Cytotoxicity against human MT2 cells incubated for 4 days by XTT assay; assay type: cell-based; details: MT2 cells
In short: (§4)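 Run alongside the MT-2 multicycle infection assay. Compound at graded concentrations mixed with an equal volume of MT-2 cells (10^5 cells/ml). Medium replaced next day and culture continued four days.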

TZM = test: as §1; assay type: cell-based; details: tzm, 72 h; in short: as §2
MT2 = test: as §3; assay type: cell-based; details: mt2, 96 h, 96 h; in short: as §4
[5] = Human immunodeficiency virus 1, 3B, MT2
[6] = Human immunodeficiency virus 1, HXB2, TZM-bl

Structure (SMILES)	IC50 [1, 5]	IC50 [2, 6]	CC50 at 72 h [3]	CC50 at 96 h [4]	IC50 [1]	CC50 (TZM)	CC50 (MT2)	IC50 [2]
Cc1nc(C(CN(C)C)NC(=O)c2ccc(-c3ccc(Cl)cc3)[nH]2)sc1CO (centres undefined)	> 40 µM	> 40 µM	> 40 µM	> 40 µM	–	–	–	–
Cc1nc(C(CN)NC(=O)c2cnc(-c3ccc(Cl)cc3)[nH]2)sc1CO (centres undefined)	> 26 µM	> 51 µM	> 51 µM	> 51 µM	–	–	–	–
Cc1ccc(-c2ccc(C(=O)NC(CN(C)C)c3nc(C)c(CO)s3)[nH]2)cc1F (centres undefined)	> 20 µM	> 40 µM	> 40 µM	> 40 µM	–	–	–	–
COc1ccc(-c2ccc(C(=O)NC(CN)c3ncc(CO)s3)[nH]2)cc1OC (centres undefined)	> 50 µM	> 50 µM	> 50 µM	> 50 µM	–	–	–	–
Cc1nc(C(CN)NC(=O)c2ccc(-c3ccc(F)c(F)c3)[nH]2)sc1CO (stereo in doubt; 25A)	6 µM	3.4 µM	57.3 µM	61.2 µM	–	–	–	–
Cc1nc(C(CN)NC(=O)c2ccc(-c3ccc(F)c(F)c3)[nH]2)sc1CO (stereo in doubt; 25B)	–	–	–	–	4.8 µM	58.6 µM	64.6 µM	–
Cc1nc(C(CN)NC(=O)c2ccc(-c3ccc(Cl)cc3)n2C)sc1CO (stereo in doubt; 26A)	> 25 µM	25.8 µM	36.7 µM	26.6 µM	–	–	–	–
Cc1nc(C(CN)NC(=O)c2ccc(-c3ccc(Cl)cc3)n2C)sc1CO (stereo in doubt; 26B)	–	–	–	–	–	35.8 µM	32.1 µM	26 µM
Cc1cc(-c2ccc(Cl)cc2)[nH]c1C(=O)NC(CN)c1nc(C)c(CO)s1 (stereo in doubt; 27A)	3.9 µM	1.1 µM	26.4 µM	20.2 µM	–	–	–	–
Cc1cc(C(=O)NC(CN)c2nc(C)c(CO)s2)[nH]c1-c1ccc(Cl)cc1 (stereo in doubt; 28B)	–	–	–	–	6.1 µM	5.2 µM	4.1 µM	–
COc1cc(C(=O)NC(CN)c2nc(C)c(CO)s2)[nH]c1-c1ccc(Cl)cc1 (stereo in doubt; 29A)	> 24 µM	22.2 µM	25.4 µM	25 µM	–	–	–	–
COc1cc(C(=O)NC(CN)c2nc(C)c(CO)s2)[nH]c1-c1ccc(Cl)cc1 (stereo in doubt; 29B)	–	–	–	–	–	16.4 µM	15.7 µM	16.9 µM
Cc1nc(C(CN)NC(=O)c2ncc(-c3ccc(Cl)cc3)[nH]2)sc1CO (stereo in doubt; 30A)	> 26 µM	51 µM	> 51 µM	> 51 µM	–	–	–	–
Cc1nc(C(CN)NC(=O)c2ncc(-c3ccc(Cl)cc3)[nH]2)sc1CO (stereo in doubt; 30B)	–	–	–	–	–	–	–	35 µM
CNCC(NC(=O)c1ccc(-c2ccc(Cl)cc2)[nH]1)c1nc(C)c(CO)s1 (stereo in doubt; 41A)	5.5 µM	–	28.4 µM	27.2 µM	–	–	–	–
CNCC(NC(=O)c1ccc(-c2ccc(Cl)cc2)[nH]1)c1nc(C)c(CO)s1 (stereo in doubt; 41B)	–	–	–	–	3.1 µM	31.7 µM	26.4 µM	–
CNCC(NC(=O)c1ccc(-c2ccc(Cl)c(F)c2)[nH]1)c1nc(C)c(CO)s1 (stereo in doubt; 42A)	2.4 µM	1.6 µM	20.6 µM	21.7 µM	–	–	–	–
CNCC(NC(=O)c1ccc(-c2ccc(Cl)c(F)c2)[nH]1)c1nc(C)c(CO)s1 (stereo in doubt; 42B)	–	–	–	–	2 µM	21.3 µM	18.1 µM	–

Structure (SMILES)	IC50 [1, 5]	IC50 [2, 6]	CC50 at 72 h [3]	CC50 at 96 h [4]	IC50 [1]	CC50 (TZM)	CC50 (MT2)	IC50 [2]
CNCC(NC(=O)c1ccc(-c2ccc(C)c(F)c2)[nH]1)c1nc(C)c(CO)s1 (stereo in doubt; 43A)	1.1 µM	–	33.5 µM	34.4 µM	–	–	–	–
Cc1nc(C(CN(C)C)NC(=O)c2ccc(-c3ccc(Cl)c(F)c3)[nH]2)sc1CO (stereo in doubt; 45A)	> 20 µM	16.7 µM	> 40 µM	> 40 µM	–	–	–	–
Cc1nc(C(CN(C)C)NC(=O)c2ccc(-c3ccc(Cl)c(F)c3)[nH]2)sc1CO (stereo in doubt; 45B)	–	–	–	–	19.2 µM	–	–	19 µM
Cc1nc(C(CCN)NC(=O)c2ccc(-c3ccc(F)c(Cl)c3)[nH]2)sc1CO (stereo in doubt; 62A)	7.8 µM	6.6 µM	25.5 µM	25.1 µM	–	–	–	–
Cc1cc(-c2ccc(C(=O)NC(CCN)c3nc(C)c(CO)s3)[nH]2)ccc1F (stereo in doubt; 63A)	1.8 µM	5.7 µM	33 µM	35.8 µM	–	–	–	–
CNCCC(NC(=O)c1ccc(-c2cccc(Cl)c2)[nH]1)c1nc(C)c(CO)s1 (stereo in doubt; 64A)	7.8 µM	6.3 µM	23 µM	25.1 µM	–	–	–	–
CNCCC(NC(=O)c1ccc(-c2ccc(F)c(Cl)c2)[nH]1)c1nc(C)c(CO)s1 (stereo in doubt; 65A)	3.9 µM	–	22 µM	22.6 µM	–	–	–	1.5 µM
CNCCC(NC(=O)c1ccc(-c2ccc(F)c(C)c2)[nH]1)c1nc(C)c(CO)s1 (stereo in doubt; 66A)	4.1 µM	4.1 µM	38.9 µM	25.9 µM	–	–	–	–
Cc1nc(C(CCN(C)C)NC(=O)c2ccc(-c3cccc(Cl)c3)[nH]2)sc1CO (stereo in doubt; 67A)	13.8 µM	10.4 µM	29.4 µM	26 µM	–	–	–	–
Cc1nc(C(CCN(C)C)NC(=O)c2ccc(-c3ccc(F)c(Cl)c3)[nH]2)sc1CO (stereo in doubt; 68A)	3.7 µM	1.5 µM	21.3 µM	19.1 µM	–	–	–	–
Cc1cc(-c2ccc(C(=O)NC(CCN(C)C)c3nc(C)c(CO)s3)[nH]2)ccc1F (stereo in doubt; 69A)	2.1 µM	–	23.7 µM	25.1 µM	–	–	–	1.9 µM
NCC(NC(=O)c1ccc(-c2ccc(Cl)cc2)[nH]1)c1ncc(CO)s1 (stereo in doubt; 81A)	1.4 µM	1.3 µM	38 µM	35.6 µM	–	–	–	–
NCC(NC(=O)c1ccc(-c2ccc(Cl)c(F)c2)[nH]1)c1ncc(CO)s1 (stereo in doubt; 82A)	0.94 µM	1.1 µM	37.4 µM	32 µM	–	–	–	–
Cc1ccc(-c2ccc(C(=O)NC(CN)c3ncc(CO)s3)[nH]2)cc1F (stereo in doubt; 83A)	–	–	39.2 µM	35.2 µM	1.6 µM	–	–	–
NCC(NC(=O)c1ccc(-c2cc(F)c(Cl)c(F)c2)[nH]1)c1ncc(CO)s1 (stereo in doubt; 84B)	–	–	–	–	0.97 µM	20.6 µM	17.4 µM	–
CNCC(NC(=O)c1ccc(-c2ccc(Cl)c(F)c2)[nH]1)c1ncc(CO)s1 (stereo in doubt; 86A)	3.9 µM	1.4 µM	17.4 µM	18.4 µM	–	–	–	–
CNCC(NC(=O)c1ccc(-c2ccc(C)c(F)c2)[nH]1)c1ncc(CO)s1 (stereo in doubt; 87A)	–	2 µM	22.3 µM	26.6 µM	4.4 µM	–	–	–
CNCC(NC(=O)c1ccc(-c2cc(F)c(Cl)c(F)c2)[nH]1)c1ncc(CO)s1 (stereo in doubt; 88A)	0.36 µM	0.36 µM	10.4 µM	14 µM	–	–	–	–

Reference: ChEMBL document CHEMBL4007461, “Synthesis, Antiviral Potency, in Vitro ADMET, and X-ray Structure of Potent CD4 Mimics as Entry Inhibitors That Target the Phe43 Cavity of HIV-1 gp120” (J Med Chem, 2017)
